Results published in ChEMBL document CHEMBL4049418, “6-OH-Phenanthroquinolizidine Alkaloid and Its Derivatives Exert Potent Anticancer Activity by Delaying S Phase Progression” (J Med Chem, 2017).
Activity calls are given as the source filed them. The calls are words filed in the database; no cut-off is given here.

Assays:
Bel-7402 [1] = assay: Induction of DNA damage in human Bel7402 cells assessed as increase in CHK2 phosphorylation at Thr68 residue at 0.1 to 10 uM after 1 hr by Western blot analysis; assay type: functional, cell-based
In short: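 BEL-7402 cells (1.5 × 10⁵ per well, 12-well plates) exposed to compounds for 1 h. Phospho-Chk1 Ser345, phospho-Chk2 Thr68 and γH2AX detected by Western blot. Camptothecin at 1 μM served as the DNA-damage reference.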

Bel-7402 [2] = assay: Induction of apoptosis in human Bel7402 cells assessed as early apoptotic cells at 10 nM after 72 hrs by Annexin V/propidium iodide staining based flow cytometric analysis (reference value: 3.66%); assay type: functional
In short: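 BEL-7402 cells (3 × 10⁵ per well, 6-well plates) exposed for 72 h. Harvested, PBS-washed, resuspended in cold binding buffer with annexin V–FITC and PI, and stained 15 min in the dark at room temperature. Early apoptotic, late apoptotic and necrotic fractions quantified by flow cytometry.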

SMILES	Activity (Bel-7402 [1])	Activity (Bel-7402 [2])
COc1cc2c3c(c4cc(OC)c(OC)cc4c2cc1OC)[C@H](O)[C@@H]1CCCN1C3	inactive	
COc1cc2c3c(c4ccc(O)cc4c2cc1OC)CN1CCCC[C@@H]1C3		3.93%
